# Experimental data as given in ChEMBL document CHEMBL1127630, “New dual inhibitors of neutral endopeptidase and angiotensin-converting enzyme: rational design, bioavailability, and pharmacological responses in experimental hypertension” (J Med Chem, 1994).
# What was measured:
# [1] = target: T1, Angiotensin-converting enzyme (Mus musculus, UniProt P09470); assay: Inhibitory potency against angiotensin converting enzyme by displacement of [3H]trandolaprilate binding in mouse lung
# T1 sequence (P09470 whole entry): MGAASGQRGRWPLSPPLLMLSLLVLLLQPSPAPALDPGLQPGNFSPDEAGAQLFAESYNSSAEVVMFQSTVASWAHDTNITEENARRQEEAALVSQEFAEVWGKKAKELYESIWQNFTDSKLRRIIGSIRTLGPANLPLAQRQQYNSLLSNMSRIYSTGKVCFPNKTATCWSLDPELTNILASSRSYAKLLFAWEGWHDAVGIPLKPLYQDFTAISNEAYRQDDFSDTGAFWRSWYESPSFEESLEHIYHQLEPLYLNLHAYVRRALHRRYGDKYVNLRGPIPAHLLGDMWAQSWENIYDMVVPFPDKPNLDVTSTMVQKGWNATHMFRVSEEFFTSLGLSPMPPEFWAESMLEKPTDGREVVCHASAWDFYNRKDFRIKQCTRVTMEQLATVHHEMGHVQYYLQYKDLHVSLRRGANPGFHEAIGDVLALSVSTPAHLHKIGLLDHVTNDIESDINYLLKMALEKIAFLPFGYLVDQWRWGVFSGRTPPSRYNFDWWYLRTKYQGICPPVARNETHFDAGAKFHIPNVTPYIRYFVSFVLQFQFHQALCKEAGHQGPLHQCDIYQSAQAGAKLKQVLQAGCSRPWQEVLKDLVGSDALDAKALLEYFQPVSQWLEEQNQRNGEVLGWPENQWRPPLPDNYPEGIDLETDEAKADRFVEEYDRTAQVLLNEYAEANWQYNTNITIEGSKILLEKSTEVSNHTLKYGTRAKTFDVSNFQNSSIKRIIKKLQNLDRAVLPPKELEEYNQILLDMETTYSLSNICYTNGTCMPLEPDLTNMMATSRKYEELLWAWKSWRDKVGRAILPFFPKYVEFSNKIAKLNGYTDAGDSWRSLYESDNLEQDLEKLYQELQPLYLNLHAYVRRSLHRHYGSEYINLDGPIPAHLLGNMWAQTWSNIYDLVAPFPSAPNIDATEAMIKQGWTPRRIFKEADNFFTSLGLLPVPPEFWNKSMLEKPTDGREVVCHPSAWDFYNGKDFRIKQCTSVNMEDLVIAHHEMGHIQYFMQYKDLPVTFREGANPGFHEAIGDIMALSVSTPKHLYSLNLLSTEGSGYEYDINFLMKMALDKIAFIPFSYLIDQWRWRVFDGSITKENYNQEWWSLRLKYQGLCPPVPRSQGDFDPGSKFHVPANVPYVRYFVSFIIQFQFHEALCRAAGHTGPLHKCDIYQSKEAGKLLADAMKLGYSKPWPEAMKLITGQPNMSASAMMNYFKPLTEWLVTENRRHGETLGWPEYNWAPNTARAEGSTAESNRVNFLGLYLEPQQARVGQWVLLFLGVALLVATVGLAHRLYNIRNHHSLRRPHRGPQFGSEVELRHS
# [2] = test system: Mus musculus; assay: In vivo inhibition of lung ACE was observed at 60 min after oral administration; type: functional; set-up: concentration or dose not given beside the values
# [3] = target: T2, Angiotensin-converting enzyme (Mus musculus) (UniProt P09470); assay: In vivo inhibition of lung ACE was observed at 240 min after oral administration of the compound; type: functional, organism-based; set-up: concentration or dose not given beside the values
# T2 sequence (whole entry): T1 sequence (P09470 whole entry)
# [4] = target: T2, Angiotensin-converting enzyme (Mus musculus); assay: In vivo inhibition of lung ACE was observed at 120 min after oral administration of the compound; type: functional, organism-based; set-up: concentration or dose not given beside the values
# [5] = target: T2, Angiotensin-converting enzyme (Mus musculus); assay: In vivo inhibition of lung ACE was observed at 30 min after oral administration of the compound; type: organism-based; set-up: concentration or dose not given beside the values
# [6] = target: T3, Neprilysin (Mus musculus) (UniProt Q61391); assay: Inhibition of Neutral Endopeptidase activity was measured by using the displacement of [3H]-HACBOGly from mouse kidney after 1 hr oral administration; set-up: scale not given: the % may be the effect or the level left
# T3 sequence (whole entry): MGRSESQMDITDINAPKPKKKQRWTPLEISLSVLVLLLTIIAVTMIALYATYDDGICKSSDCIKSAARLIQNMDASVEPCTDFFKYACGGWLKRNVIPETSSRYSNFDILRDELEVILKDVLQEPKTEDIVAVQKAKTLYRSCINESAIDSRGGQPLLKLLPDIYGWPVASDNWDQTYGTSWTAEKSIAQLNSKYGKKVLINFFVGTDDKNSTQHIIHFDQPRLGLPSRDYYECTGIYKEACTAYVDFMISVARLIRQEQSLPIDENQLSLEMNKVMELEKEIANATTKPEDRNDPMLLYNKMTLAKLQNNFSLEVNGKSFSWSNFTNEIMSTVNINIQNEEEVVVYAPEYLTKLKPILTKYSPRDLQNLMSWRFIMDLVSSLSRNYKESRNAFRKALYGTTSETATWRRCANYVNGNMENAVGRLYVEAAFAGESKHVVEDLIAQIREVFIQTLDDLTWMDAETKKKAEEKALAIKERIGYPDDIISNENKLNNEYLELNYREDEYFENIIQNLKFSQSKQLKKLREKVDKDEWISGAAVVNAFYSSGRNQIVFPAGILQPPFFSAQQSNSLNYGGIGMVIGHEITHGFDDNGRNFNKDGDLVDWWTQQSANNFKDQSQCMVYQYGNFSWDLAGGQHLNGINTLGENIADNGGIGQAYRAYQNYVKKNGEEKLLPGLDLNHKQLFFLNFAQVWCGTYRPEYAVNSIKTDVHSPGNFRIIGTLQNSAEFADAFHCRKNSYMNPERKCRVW
# Procedure, shortened: (§1)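 Mice dosed orally at 2.6 X 10-6 mol/kg in 10% ethanol/10% cremophor/80% water. [3H]HACBOGly (1 uCi) injected iv at intervals after dosing. Kidneys taken 15 min later, homogenized in 50 mM Tris-HCl pH 7.4 at 4 °C and filtered, radioactivity counted. Inhibition expressed as percent displacement versus control. Nonspecific binding defined with coinjected retrothiorphan (10.000 eq).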
# [7] = target: T3, Neprilysin (Mus musculus); assay: Inhibition of Neutral Endopeptidase activity was measured by using the displacement of [3H]HACBOGly from mouse kidney after 4 hr oral administration; set-up: scale not given: the % may be the effect or the level left; procedure, shortened: as §1
# [8] = target: T3, Neprilysin (Mus musculus); assay: Inhibition of Neutral Endopeptidase activity was measured by using the displacement of [3H]HACBOGly from mouse kidney after 2 hr oral administration; set-up: scale not given: the % may be the effect or the level left; procedure, shortened: as §1
# [9] = target: T2, Angiotensin-converting enzyme (Mus musculus); assay: In vivo inhibition of lung Angiotensin Converting Enzyme (ACE) in mouse at a dose of 2.6*10e-5 mol/kg after 60 min oral administration; type: functional, organism-based
# Procedure, shortened: (§2)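 Prescreen in mice: single oral dose of 2.6 X 10-5 mol/kg of prodrug (thioacetyl and benzyl ester protected, tested as stereoisomer mixtures). Inhibition of binding of a tritiated ACE probe to lung measured 20 and 60 min after dosing. Mean ± SEM of three experiments, three mice each.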
# [10] = target: T2, Angiotensin-converting enzyme (Mus musculus); assay: Inhibition of lung Angiotensin Converting Enzyme (ACE) in mouse at a dose of 2.6*10e-5 mol/kg after 20 min oral administration; procedure, shortened: as §2
smiles,measurement,setting,value
Cc1ccccc1C(C)C(CS)C(=O)NC(Cc1ccc(O)cc1)C(=O)O (stereo not drawn),IC50,[1],210 nM
CC(c1ccccc1)C(CSC(=O)C12CC3CC(CC(C3)C1)C2)C(=O)N[C@@H](C)C(=O)OCc1ccccc1 (stereo partly drawn),Control,[2],34%
same,Control,[3],16%
same,Control,[4],42%
same,Control,[5],41%
CC[C@H](NC(=O)C(CSC(=O)c1ccccc1)C(C)c1ccccc1)C(=O)O (stereo partly drawn),Control,[6],100%
same,Control,[2],57%
same,Control,[3],30%
same,Control,[4],39%
same,Control,[7],73%
same,Control,[8],97%
same,Control,[5],73%
C[C@H](NC(=O)[C@H](CS)[C@@H](C)c1ccccc1)C(=O)O (stereo in doubt; 44b),Ki,[1],16 nM
CC(=O)SCC(C(=O)N[C@@H](C)C(=O)OCc1ccccc1)C(C)c1ccc(F)c(F)c1 (stereo partly drawn),inhibition,[9],22%
same,inhibition,[10],35%
CCCC[C@H](NC(=O)C(CSC(C)=O)C(C)c1ccccc1)C(=O)OCc1ccccc1 (stereo partly drawn),inhibition,[9],41%
same,inhibition,[10],34%
CC(=O)SCC(C(=O)N[C@@H](C)C(=O)O)C(C)c1ccccc1 (stereo partly drawn),Control,[2],29%
same,Control,[3],16%
same,Control,[4],18%
same,Control,[5],31%
CC(=O)Oc1ccc(C[C@H](NC(=O)C(CSC(C)=O)C(C)c2ccc(F)c(F)c2)C(=O)OCc2ccccc2)cc1 (stereo partly drawn),inhibition,[9],19%
same,inhibition,[10],24%
CC(=O)Oc1ccc(C[C@H](NC(=O)C(CSC(C)=O)C(C)c2ccc(F)cc2)C(=O)OCc2ccccc2)cc1 (stereo partly drawn),inhibition,[9],11%
same,inhibition,[10],36%
CC(c1ccc(N)cc1)C(CS)C(=O)NC(Cc1ccc(O)cc1)C(=O)O (stereo not drawn),IC50,[1],12 nM
CC(c1ccccc1)C(CS)C(=O)NCC(=O)O (stereo not drawn),IC50,[1],32 nM
COc1ccc(C(C)C(CS)C(=O)NC(Cc2ccc(O)cc2)C(=O)O)cc1 (stereo not drawn),IC50,[1],3.6 nM
CC(=O)SCC(C(=O)N[C@@H](Cc1ccc(O)cc1)C(=O)OCc1ccccc1)C(C)c1ccccc1 (stereo partly drawn),inhibition,[9],7%
same,inhibition,[10],20%
COc1ccc(C(C)C(CSC(C)=O)C(=O)N[C@@H](Cc2ccc(OC(C)=O)cc2)C(=O)OCc2ccccc2)cc1 (stereo partly drawn),inhibition,[9],33%
same,inhibition,[10],14%
CCC(NC(=O)C(CS)C(C)c1ccccc1)C(=O)O (stereo not drawn),IC50,[1],5.4 nM
CC(c1ccccc1)C(CS)C(=O)N[C@@H](C)C(=O)O (stereo partly drawn),IC50,[1],20 nM
O=C(NC(Cc1ccc(O)cc1)C(=O)O)C(CS)Cc1ccccc1 (stereo not drawn),IC50,[1],25 nM
CC(=O)Oc1ccc(C[C@H](NC(=O)C(CSC(C)=O)C(C)c2ccccc2)C(=O)OCc2ccccc2)cc1 (stereo partly drawn),inhibition,[9],28%
same,inhibition,[10],25%
CC(c1ccc(F)c(F)c1)C(CS)C(=O)NC(Cc1ccc(O)cc1)C(=O)O (stereo not drawn),IC50,[1],4.5 nM
CC(c1ccccc1)C(CSC(=O)C12CC3CC(CC(C3)C1)C2)C(=O)N[C@@H](C)C(=O)O (stereo partly drawn),Control,[2],39%
same,Control,[3],35%
same,Control,[4],36%
same,Control,[5],40%
CC(c1ccccc1)C(CS)C(=O)NC(Cc1ccc(O)cc1)C(=O)O (stereo not drawn),IC50,[1],4.3 nM
CCCC(NC(=O)C(CS)C(C)c1ccccc1)C(=O)O (stereo not drawn),IC50,[1],4 nM
C[C@@H](c1ccccc1)[C@@H](CS)C(=O)N[C@@H](Cc1ccccc1)C(=O)O (stereo in doubt; 48a),Ki,[1],26 nM
CCC(c1ccccc1)C(CS)C(=O)NC(Cc1ccc(O)cc1)C(=O)O (stereo not drawn),IC50,[1],110 nM
COc1ccc(C(C)C(CS)C(=O)NC(Cc2ccc(O)cc2)C(=O)O)cc1OC (stereo not drawn),IC50,[1],4 nM
CC(c1ccccc1)C(CS)C(=O)NC(COCc1ccccc1)C(=O)O (stereo not drawn),IC50,[1],43 nM
C[C@@H](c1ccccc1)[C@@H](CS)C(=O)N[C@@H](Cc1ccccc1)C(=O)O (stereo in doubt; 48b),Ki,[1],15 nM
C[C@@H](c1ccccc1)[C@@H](CS)C(=O)N[C@@H](Cc1ccccc1)C(=O)O (stereo in doubt; 48c),Ki,[1],1.9 nM
CC(NC(=O)C(CS)C(C)c1ccc(F)cc1)C(=O)O (stereo not drawn),IC50,[1],10 nM
CC(NC(=O)C(CS)C(C)c1ccc2c(c1)OCO2)C(=O)O (stereo not drawn),IC50,[1],9.5 nM
C[C@H](c1ccccc1)[C@@H](CS)C(=O)N[C@@H](Cc1ccccc1)C(=O)O,Ki,[1],10 nM
CC(c1ccc(O)cc1)C(CS)C(=O)NC(Cc1ccc(O)cc1)C(=O)O (stereo not drawn),IC50,[1],7.9 nM
C[C@H](NC(=O)[C@H](CS)[C@@H](C)c1ccccc1)C(=O)O (stereo in doubt; 44c),Ki,[1],4.5 nM
CC(NC(=O)C(CS)C(C)c1ccc(F)c(F)c1)C(=O)O (stereo not drawn),IC50,[1],5 nM
C[C@H](NC(=O)[C@H](CS)[C@@H](C)c1ccccc1)C(=O)O (stereo in doubt; 44a),Ki,[1],80 nM
C[C@H](NC(=O)[C@H](CS)[C@@H](C)c1ccccc1)C(=O)O (stereo in doubt; 44d),Ki,[1],95 nM
CC(C)CC(NC(=O)C(CS)C(C)c1ccccc1)C(=O)O (stereo not drawn),IC50,[1],19 nM
CC(C)C(NC(=O)C(CS)C(C)c1ccccc1)C(=O)O (stereo not drawn),IC50,[1],100 nM
COc1cc(C(C)C(CS)C(=O)NC(Cc2ccc(O)cc2)C(=O)O)ccc1O (stereo not drawn),IC50,[1],14 nM
CC(c1ccc(F)cc1)C(CS)C(=O)NC(Cc1ccc(O)cc1)C(=O)O (stereo not drawn),IC50,[1],6.9 nM
CCCCC(NC(=O)C(CS)C(C)c1ccccc1)C(=O)O (stereo not drawn),IC50,[1],7 nM
